ChEMBL document CHEMBL3608232, “Exploring the Existing Drug Space for Novel pTyr Mimetic and SHP2 Inhibitors” (ACS Med Chem Lett, 2015)
Calls of active or inactive are those of the source. No cut-off for these calls is given here.

Experiments:
NCI-H1975 = assay: Cytotoxicity against human NCI-H1975 cells by MTT assay; type: functional, cell-based
MDA-MB-231 = assay: Cytotoxicity against human MDA-MB-231 cells by MTT assay; type: functional, cell-based
[1] = biological target: T1, Tyrosine-protein phosphatase non-receptor type 11 (Homo sapiens) (UniProt Q06124); assay: Inhibition of phosphatase activity of SHP2 (unknown origin) using pNPP as a substrate at 50 uM after 10 mins by spectrophotometer analysis
T1 sequence (whole entry): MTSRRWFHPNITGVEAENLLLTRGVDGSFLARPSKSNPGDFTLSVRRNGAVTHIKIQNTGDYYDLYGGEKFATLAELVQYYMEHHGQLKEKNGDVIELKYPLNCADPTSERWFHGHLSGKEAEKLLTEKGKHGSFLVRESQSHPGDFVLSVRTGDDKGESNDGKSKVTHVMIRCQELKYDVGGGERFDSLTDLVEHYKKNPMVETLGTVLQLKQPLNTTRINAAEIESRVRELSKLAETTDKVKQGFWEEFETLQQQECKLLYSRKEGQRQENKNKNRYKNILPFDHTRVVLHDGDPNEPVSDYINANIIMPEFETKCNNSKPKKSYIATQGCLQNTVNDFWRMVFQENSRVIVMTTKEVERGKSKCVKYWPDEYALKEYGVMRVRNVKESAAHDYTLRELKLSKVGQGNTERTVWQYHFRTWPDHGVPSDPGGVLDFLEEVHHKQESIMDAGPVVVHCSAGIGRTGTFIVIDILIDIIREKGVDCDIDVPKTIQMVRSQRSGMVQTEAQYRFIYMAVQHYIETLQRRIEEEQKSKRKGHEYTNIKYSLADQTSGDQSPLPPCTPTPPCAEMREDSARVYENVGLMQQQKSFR

SK-BR-3 = assay: Growth inhibition of human SKBR3 cells expressing ErbB2 in 3D matrigel after 5 days; type: functional, cell-based
[2] = biological target: T2, Tyrosine-protein phosphatase non-receptor type 22 (Homo sapiens, UniProt Q9Y2R2); assay: Inhibition of phosphatase activity of human LYP using pNPP as a substrate after 10 mins by spectrophotometer analysis
T2 sequence (Q9Y2R2 whole entry): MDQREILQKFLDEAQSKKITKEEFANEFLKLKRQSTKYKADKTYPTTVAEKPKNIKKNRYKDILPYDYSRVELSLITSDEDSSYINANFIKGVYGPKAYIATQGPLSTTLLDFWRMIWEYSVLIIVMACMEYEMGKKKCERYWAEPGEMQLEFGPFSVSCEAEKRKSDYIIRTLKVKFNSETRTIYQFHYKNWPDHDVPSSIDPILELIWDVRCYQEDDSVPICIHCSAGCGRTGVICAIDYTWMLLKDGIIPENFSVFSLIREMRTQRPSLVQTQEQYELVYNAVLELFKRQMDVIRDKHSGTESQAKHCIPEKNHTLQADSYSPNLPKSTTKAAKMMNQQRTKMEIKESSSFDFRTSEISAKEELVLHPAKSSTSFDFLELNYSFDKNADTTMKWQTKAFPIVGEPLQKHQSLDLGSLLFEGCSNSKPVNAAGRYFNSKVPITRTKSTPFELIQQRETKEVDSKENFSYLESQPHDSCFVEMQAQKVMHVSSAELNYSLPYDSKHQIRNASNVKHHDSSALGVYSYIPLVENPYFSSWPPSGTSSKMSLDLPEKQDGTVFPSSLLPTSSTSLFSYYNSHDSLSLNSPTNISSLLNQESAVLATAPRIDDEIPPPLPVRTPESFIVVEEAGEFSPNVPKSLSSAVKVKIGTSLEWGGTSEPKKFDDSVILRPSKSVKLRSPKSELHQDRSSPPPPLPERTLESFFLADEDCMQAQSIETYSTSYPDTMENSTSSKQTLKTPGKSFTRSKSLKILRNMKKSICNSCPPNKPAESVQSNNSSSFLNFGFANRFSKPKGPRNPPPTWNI

[3] = biological target: T3, Tyrosine-protein phosphatase non-receptor type 7 (Homo sapiens, UniProt P35236); assay: Inhibition of phosphatase activity of human HePTP using pNPP as a substrate after 10 mins by spectrophotometer analysis
T3 sequence (P35236 whole entry): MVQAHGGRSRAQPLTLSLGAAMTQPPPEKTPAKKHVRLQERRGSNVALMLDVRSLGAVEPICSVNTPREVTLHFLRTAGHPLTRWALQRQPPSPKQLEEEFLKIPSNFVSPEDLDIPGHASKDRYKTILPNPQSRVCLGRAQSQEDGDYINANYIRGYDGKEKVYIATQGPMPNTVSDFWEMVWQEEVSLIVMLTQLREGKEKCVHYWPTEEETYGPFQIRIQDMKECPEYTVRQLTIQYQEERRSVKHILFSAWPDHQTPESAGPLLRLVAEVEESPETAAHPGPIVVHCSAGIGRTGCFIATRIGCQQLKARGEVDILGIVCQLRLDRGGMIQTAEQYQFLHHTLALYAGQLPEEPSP

[4] = biological target: T4, Tyrosine-protein phosphatase non-receptor type 9 (Homo sapiens, UniProt P43378); assay: Inhibition of phosphatase activity of human Meg2 using pNPP as a substrate after 10 mins by spectrophotometer analysis
T4 sequence (P43378 whole entry): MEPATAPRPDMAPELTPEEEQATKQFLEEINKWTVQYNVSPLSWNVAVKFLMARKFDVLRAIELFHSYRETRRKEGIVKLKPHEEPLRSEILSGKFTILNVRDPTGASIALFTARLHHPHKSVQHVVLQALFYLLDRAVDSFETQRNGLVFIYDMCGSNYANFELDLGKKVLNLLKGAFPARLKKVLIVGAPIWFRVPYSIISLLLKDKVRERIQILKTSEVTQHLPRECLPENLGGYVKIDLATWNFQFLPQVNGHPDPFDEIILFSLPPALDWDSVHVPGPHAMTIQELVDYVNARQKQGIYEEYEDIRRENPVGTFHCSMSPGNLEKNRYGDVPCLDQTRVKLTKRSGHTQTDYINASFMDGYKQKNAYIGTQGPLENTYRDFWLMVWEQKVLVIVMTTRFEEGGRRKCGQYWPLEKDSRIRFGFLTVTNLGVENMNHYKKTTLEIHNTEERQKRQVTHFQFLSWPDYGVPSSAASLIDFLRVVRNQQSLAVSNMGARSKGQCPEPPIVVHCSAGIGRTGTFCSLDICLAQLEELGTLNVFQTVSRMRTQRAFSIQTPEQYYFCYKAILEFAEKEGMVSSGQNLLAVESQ

[5] = biological target: Receptor-type tyrosine-protein phosphatase alpha (Homo sapiens, UniProt P18433); assay: Inhibition of phosphatase activity of human PTPalpha using pNPP as a substrate after 10 mins by spectrophotometer analysis
Chain of Receptor-type tyrosine-protein phosphatase alpha (P18433 whole entry): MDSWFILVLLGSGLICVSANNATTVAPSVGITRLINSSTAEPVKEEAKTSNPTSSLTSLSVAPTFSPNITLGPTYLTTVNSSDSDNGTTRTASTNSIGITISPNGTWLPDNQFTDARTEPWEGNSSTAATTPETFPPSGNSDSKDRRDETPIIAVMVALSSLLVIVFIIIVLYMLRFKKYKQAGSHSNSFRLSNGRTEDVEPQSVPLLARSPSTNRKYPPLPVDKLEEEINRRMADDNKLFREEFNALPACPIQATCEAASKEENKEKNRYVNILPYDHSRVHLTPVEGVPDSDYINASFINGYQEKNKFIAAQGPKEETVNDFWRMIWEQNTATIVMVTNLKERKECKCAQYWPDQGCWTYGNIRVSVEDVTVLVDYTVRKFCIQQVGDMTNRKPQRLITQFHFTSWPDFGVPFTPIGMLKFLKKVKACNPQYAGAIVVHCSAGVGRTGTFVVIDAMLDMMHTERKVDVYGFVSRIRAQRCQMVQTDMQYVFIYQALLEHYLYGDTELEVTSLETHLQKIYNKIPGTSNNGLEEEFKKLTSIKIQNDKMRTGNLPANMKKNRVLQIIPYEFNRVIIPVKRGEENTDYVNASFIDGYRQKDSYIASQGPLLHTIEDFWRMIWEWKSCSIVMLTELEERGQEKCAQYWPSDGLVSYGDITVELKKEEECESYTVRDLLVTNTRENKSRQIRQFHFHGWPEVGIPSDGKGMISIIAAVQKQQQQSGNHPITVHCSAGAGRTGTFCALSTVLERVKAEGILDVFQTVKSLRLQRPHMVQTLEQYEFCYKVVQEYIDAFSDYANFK

[6] = biological target: Receptor-type tyrosine-protein phosphatase beta (Homo sapiens, UniProt P23467); assay: Inhibition of phosphatase activity of human PTPbeta using pNPP as a substrate after 10 mins by spectrophotometer analysis
Chain of Receptor-type tyrosine-protein phosphatase beta (P23467 whole entry): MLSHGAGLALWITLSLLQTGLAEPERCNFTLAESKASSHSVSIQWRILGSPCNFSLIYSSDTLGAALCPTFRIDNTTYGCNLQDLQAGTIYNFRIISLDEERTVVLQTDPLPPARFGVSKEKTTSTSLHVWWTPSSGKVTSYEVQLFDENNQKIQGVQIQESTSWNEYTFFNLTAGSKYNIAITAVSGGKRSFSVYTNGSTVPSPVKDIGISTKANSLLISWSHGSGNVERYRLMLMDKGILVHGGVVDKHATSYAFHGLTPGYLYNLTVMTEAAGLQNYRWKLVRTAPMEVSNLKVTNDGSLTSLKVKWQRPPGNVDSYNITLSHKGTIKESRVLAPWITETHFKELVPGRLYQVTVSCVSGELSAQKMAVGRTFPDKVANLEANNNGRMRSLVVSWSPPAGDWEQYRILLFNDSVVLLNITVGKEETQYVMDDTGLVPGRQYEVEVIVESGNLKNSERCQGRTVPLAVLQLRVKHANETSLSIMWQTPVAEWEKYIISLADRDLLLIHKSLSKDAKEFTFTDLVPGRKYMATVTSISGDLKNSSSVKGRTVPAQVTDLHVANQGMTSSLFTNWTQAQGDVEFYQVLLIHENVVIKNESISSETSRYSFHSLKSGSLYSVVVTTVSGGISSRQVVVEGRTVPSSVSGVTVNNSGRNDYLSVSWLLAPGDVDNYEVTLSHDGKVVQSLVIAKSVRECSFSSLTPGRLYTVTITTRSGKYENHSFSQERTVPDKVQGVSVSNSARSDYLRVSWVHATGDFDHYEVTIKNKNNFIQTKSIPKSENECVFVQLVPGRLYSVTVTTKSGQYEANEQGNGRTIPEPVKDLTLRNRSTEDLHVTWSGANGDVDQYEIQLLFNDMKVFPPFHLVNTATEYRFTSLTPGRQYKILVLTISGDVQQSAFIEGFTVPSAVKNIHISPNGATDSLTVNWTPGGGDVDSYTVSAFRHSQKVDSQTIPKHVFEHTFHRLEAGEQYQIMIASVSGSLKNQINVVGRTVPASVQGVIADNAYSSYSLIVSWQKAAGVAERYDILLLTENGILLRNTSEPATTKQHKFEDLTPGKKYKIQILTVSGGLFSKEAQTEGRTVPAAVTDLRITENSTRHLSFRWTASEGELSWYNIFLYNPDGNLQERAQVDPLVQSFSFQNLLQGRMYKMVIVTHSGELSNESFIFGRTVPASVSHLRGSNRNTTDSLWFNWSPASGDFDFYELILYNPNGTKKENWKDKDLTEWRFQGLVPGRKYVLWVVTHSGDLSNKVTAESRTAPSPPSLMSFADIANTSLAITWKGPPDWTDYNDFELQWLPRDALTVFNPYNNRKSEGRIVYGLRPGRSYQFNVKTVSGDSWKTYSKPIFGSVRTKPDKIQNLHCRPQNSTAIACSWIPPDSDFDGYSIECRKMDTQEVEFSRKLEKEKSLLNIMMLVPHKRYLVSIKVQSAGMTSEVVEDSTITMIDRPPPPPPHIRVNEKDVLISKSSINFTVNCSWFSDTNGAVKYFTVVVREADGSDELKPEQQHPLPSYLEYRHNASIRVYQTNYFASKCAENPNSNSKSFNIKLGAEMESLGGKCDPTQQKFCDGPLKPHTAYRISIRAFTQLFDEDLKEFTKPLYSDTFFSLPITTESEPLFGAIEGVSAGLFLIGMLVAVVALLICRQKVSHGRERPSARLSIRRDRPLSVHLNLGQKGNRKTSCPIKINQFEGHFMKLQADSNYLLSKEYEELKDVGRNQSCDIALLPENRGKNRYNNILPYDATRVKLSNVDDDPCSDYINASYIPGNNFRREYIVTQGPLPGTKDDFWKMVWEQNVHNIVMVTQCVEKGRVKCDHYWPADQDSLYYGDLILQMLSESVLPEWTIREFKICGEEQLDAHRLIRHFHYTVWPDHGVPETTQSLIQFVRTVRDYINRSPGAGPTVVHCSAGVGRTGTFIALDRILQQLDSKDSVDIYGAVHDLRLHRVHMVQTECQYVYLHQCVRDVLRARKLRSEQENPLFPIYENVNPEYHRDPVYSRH

[7] = biological target: Receptor-type tyrosine-protein phosphatase epsilon (Homo sapiens, UniProt P23469); assay: Inhibition of phosphatase activity of human PTPepsilon using pNPP as a substrate after 10 mins by spectrophotometer analysis
[8] = biological target: Receptor-type tyrosine-protein phosphatase gamma (Homo sapiens, UniProt P23470); assay: Inhibition of phosphatase activity of human PTPgamma using pNPP as a substrate after 10 mins by spectrophotometer analysis
[9] = biological target: Receptor-type tyrosine-protein phosphatase mu (Homo sapiens, UniProt P28827); assay: Inhibition of phosphatase activity of human PTPmu using pNPP as a substrate after 10 mins by spectrophotometer analysis
[10] = biological target: Receptor-type tyrosine-protein phosphatase F (Homo sapiens, UniProt P10586); assay: Inhibition of phosphatase activity of human LAR using pNPP as a substrate after 10 mins by spectrophotometer analysis
Chain of Receptor-type tyrosine-protein phosphatase F (P10586 whole entry): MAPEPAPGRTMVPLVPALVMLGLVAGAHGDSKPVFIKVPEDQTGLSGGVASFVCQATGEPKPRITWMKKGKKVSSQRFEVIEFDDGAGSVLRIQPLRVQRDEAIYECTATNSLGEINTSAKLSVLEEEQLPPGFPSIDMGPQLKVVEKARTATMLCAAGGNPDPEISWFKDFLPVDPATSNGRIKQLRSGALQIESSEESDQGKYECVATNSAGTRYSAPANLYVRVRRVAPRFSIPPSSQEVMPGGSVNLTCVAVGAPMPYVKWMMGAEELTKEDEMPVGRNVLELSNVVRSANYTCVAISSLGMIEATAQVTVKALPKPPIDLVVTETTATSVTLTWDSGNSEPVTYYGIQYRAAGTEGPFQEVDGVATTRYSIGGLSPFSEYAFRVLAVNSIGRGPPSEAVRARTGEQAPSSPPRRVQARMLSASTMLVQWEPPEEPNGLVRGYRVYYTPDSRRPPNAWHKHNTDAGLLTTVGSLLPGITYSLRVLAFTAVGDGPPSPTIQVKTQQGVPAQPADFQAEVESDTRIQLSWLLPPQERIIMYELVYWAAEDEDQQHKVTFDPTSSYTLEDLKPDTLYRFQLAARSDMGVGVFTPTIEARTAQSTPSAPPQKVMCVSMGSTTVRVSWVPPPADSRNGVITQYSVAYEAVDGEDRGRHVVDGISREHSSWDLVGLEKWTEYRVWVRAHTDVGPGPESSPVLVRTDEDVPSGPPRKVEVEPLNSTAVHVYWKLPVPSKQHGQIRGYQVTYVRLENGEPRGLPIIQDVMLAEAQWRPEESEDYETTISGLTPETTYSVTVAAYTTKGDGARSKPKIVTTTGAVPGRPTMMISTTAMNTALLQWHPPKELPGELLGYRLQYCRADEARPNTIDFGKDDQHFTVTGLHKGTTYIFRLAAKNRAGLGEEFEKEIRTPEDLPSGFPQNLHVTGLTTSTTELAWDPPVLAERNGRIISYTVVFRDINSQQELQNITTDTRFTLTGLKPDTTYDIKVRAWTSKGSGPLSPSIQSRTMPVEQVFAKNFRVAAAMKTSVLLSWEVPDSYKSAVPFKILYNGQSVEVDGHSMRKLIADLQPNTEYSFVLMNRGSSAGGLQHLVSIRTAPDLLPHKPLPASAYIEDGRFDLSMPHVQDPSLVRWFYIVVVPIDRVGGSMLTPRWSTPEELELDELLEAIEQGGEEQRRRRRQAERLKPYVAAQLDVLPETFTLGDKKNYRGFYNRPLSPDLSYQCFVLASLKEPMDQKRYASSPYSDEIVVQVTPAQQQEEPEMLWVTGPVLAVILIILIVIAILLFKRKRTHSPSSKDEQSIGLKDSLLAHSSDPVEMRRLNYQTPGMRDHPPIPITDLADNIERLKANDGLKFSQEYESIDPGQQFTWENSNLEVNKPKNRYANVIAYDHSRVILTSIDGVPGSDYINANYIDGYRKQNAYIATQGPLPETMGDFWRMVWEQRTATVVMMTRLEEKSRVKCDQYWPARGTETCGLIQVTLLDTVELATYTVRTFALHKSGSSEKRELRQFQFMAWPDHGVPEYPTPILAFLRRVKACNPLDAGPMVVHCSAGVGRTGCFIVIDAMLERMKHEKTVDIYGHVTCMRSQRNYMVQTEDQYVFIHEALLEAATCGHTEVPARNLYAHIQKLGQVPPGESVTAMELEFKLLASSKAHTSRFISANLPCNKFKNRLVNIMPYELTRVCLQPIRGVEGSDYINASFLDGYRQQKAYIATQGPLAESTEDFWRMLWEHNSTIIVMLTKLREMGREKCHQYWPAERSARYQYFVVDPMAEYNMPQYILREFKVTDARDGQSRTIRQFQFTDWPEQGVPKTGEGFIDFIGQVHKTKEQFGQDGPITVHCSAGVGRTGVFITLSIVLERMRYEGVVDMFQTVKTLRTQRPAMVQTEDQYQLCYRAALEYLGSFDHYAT

[11] = biological target: Dual specificity protein phosphatase 3 (Homo sapiens, UniProt P51452); assay: Inhibition of phosphatase activity of human VHR using pNPP as a substrate after 10 mins by spectrophotometer analysis
Chain of Dual specificity protein phosphatase 3 (P51452 whole entry): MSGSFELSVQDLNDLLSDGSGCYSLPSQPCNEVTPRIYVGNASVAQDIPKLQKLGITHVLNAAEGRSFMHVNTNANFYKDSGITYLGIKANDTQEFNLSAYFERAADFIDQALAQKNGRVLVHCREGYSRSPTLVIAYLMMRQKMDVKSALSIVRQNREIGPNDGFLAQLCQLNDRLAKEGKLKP

[12] = biological target: T5, Dual specificity protein phosphatase CDC14A (Homo sapiens, UniProt Q9UNH5); assay: Inhibition of phosphatase activity of human CDC14A using pNPP as a substrate after 10 mins by spectrophotometer analysis
T5 sequence (Q9UNH5 whole entry): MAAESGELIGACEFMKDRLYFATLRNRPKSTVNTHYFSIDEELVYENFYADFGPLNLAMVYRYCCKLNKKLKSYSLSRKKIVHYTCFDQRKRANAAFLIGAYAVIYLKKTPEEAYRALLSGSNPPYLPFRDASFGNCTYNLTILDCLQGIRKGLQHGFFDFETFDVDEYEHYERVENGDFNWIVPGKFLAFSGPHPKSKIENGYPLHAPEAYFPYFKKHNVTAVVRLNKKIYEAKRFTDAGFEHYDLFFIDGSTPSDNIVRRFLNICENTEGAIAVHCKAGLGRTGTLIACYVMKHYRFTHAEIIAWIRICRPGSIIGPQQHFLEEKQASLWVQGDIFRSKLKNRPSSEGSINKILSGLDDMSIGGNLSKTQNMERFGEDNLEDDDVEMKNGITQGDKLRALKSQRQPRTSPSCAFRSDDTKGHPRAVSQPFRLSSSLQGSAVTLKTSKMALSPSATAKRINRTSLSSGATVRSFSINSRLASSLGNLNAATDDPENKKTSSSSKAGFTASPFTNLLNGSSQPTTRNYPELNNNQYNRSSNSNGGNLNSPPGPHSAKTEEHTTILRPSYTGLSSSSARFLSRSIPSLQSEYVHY

[13] = biological target: T6, Low molecular weight phosphotyrosine protein phosphatase (Homo sapiens, UniProt P24666); assay: Inhibition of phosphatase activity of human LMWPTP using pNPP as a substrate after 10 mins by spectrophotometer analysis
T6 sequence (P24666 whole entry): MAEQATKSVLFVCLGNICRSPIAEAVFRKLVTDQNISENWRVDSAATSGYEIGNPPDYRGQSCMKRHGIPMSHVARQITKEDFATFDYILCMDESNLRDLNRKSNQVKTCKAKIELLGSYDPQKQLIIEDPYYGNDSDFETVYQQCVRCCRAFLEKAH

[14] = biological target: T7, Serine/threonine-protein phosphatase 5 (Homo sapiens, UniProt P53041); assay: Inhibition of phosphatase activity of human PP5 using pNPP as a substrate after 10 mins by spectrophotometer analysis
T7 sequence (P53041 whole entry): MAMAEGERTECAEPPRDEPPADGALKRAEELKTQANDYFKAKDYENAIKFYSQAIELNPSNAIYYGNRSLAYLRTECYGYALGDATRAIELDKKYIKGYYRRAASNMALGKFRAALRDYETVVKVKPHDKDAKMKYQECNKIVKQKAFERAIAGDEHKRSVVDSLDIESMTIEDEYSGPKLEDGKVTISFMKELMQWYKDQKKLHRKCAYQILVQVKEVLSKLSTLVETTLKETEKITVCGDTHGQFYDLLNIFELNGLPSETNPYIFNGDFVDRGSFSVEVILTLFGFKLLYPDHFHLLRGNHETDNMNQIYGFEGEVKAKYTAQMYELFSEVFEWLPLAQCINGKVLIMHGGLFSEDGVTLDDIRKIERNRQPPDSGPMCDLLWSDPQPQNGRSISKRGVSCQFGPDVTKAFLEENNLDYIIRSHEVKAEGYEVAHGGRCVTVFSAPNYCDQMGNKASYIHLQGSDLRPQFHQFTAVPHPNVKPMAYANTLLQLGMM

[15] = biological target: T8, Tyrosine-protein phosphatase non-receptor type 11 (Homo sapiens, UniProt Q06124); assay: Competitive inhibition of phosphatase activity of SHP2 (unknown origin) using pNPP as a substrate Lineweaver-Burk plot analysis
T8 sequence (Q06124 whole entry): T1 sequence (whole entry)
How it was run: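 SHP2-catalysed hydrolysis of para-nitrophenyl phosphate measured with inhibitor at 0, 0.25, 0.5 and 0.75 μM. Inhibition mode assigned from a Lineweaver–Burk (double-reciprocal) plot.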

[16] = biological target: T1, Tyrosine-protein phosphatase non-receptor type 11 (Homo sapiens); assay: Inhibition of SHP2 in human NCI-H1975 cells assessed as reduction of EGF-induced ERK1/2 activation at 40 uM after 60 mins relative to control; type: cell-based
How it was run: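 H1975 cells were stimulated with EGF and ERK1/2 and paxillin phosphorylation was assessed by immunoblot. Band intensities were quantified, and pERK1/2/total ERK1/2 or pPaxillin(Y118)/total paxillin ratios were normalized to the reference. Blots are representative of at least two independent experiments, with quantified values given as mean ± SD.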

[17] = biological target: T1, Tyrosine-protein phosphatase non-receptor type 11 (Homo sapiens); assay: Inhibition of SHP2 in human NCI-H1975 cells assessed as increase in EGF-induced paxillin phosphorylation at Y118 at 40 uM after 60 mins relative to control

For `CC(C)c1ccc(NC(=O)C(=O)Nc2ccc(NC(=O)C(c3ccccc3)S(=O)(=O)O)cc2)cc1` (stereo not drawn), the Activity (NCI-H1975) was “Dose-dependent effect” and the Activity (MDA-MB-231) was “Dose-dependent effect”.
In the case of `O=C(O)C(=O)Nc1ccc(NC(=O)C(c2ccccc2)S(=O)(=O)O)cc1` (stereo not drawn), the inhibition [1] is reported as “inactive”.
`O=C(O)C(=O)Nc1ccc(CNC(=O)C(c2ccccc2)S(=O)(=O)O)cc1` (stereo not drawn) was tested, and the inhibition [1] was “inactive”.
`O=C(Nc1ccc(I)cc1)C(=O)Nc1ccc(NC(=O)C(c2ccccc2)S(=O)(=O)O)cc1` (stereo not drawn) was tested, and the “growth inhibition (GI)” value (SK-BR-3) was “Dose-dependent effect”, the IC50 [2] was > 50 µM and the IC50 [3] was > 50 µM. The IC50 [4] was > 50 µM, the IC50 [5] was > 50 µM and the IC50 [6] was > 50 µM. The IC50 [7] was > 50 µM, the IC50 [8] was > 50 µM and the IC50 [9] was > 50 µM. The IC50 [10] was > 50 µM, the IC50 [11] was > 50 µM and the IC50 [12] was > 50 µM. The IC50 [13] was > 50 µM, the IC50 [14] was > 50 µM and the Ki [15] was 0.51 µM. The Activity (NCI-H1975) was “Dose-dependent effect”, the Activity (MDA-MB-231) was “Dose-dependent effect” and the fold change (FC) [16] was 0.6. For the same compound, the fold change (FC) [17] was 1.3.
